Laboratory results as given in PMC7115674 (Peptides, 2008).
Entries after “also recorded” stand apart in the source; their conditions may differ. Where two headings read alike, the source gives them in different places.

Key:
trypsin [1] = conditions: in words; cited from earlier work
tumor cells [2] = conditions: in words; cited from earlier work
Fusarium oxysporum [3] = conditions: in words; cited from earlier work
[4] = test system: Mycosphaerella arachidicola; conditions: in words; cited from earlier work
[5] = test system: breast cancer MCF-7 cell line; conditions: read-out: IC50, antiproliferative activity; cited from earlier work
fungal species [6] = conditions: in words; cited from earlier work
[7] = test system: HIV-1 reverse transcriptase; conditions: cited from earlier work
[8] = test system: a Helminthosporium species; conditions: in words; cited from earlier work
HIV-1 integrase [9] = conditions: cited from earlier work
hepatoma HepG2 cell line = conditions: read-out: IC50, antiproliferative activity; cited from earlier work
mouse splenocytes [10] = conditions: toward mouse splenocytes; cited from earlier work
[11] = test system: severe acute respiratory syndrome (SARS) coronavious (CoV) protease; conditions: cited from earlier work
[12] = test system: HIV-1 reverse transcriptase; assay: HIV-1 reverse transcriptase inhibitory activity; type: biochemical; conditions: in words
[13] = test system: a Helminthosporium species; assay: Antifungal activity, a Helminthosporium species; type: cell-based; conditions: in words
Procedure, shortened: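 Mycelial disk-diffusion assay on potato dextrose agar. After the colony developed, sterile paper disks (0.625 cm) were placed 1 cm from the colony rim. Each disk received test peptide (60 μg or 300 μg) in 20 mM PBS, pH 6.0, and buffer served as the control. Plates were incubated at 23 °C for 72 h and scored for crescents of inhibition around the disks.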

fungal species [14] = assay: Antifungal activity, fungal species in general or not specified; type: cell-based; conditions: for antifungal activity: in words
Valsa mali = assay: Antifungal activity, mycelial growth inhibition, Valsa mali; type: cell-based; conditions: read-out: IC50 of antifungal activity; potato dextrose agar, 23 °C, 72 h; 50% reduction in area of mycelial colony
Procedure, shortened: (§1)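 Four doses of test peptide were mixed separately into potato dextrose agar at 45 °C and poured into small plates. Each plate then received an equal amount of mycelia, with a buffer-only control. After 72 h at 23 °C, colony area was measured. % inhibition = reduction in colony area relative to the control. IC50 was read from the % reduction versus concentration plot at 50% reduction.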

Fusarium oxysporum [15] = assay: Antifungal activity, mycelial growth inhibition, Fusarium oxysporum; type: cell-based
Procedure, shortened: as §1

[16] = test system: Mycosphaerella arachidicola; assay: Antifungal activity, mycelial growth inhibition, Mycosphaerella arachidicola; type: cell-based
Procedure, shortened: as §1

trypsin [17] = assay: Trypsin-inhibitory activity; type: biochemical
HIV-1 integrase [18] = assay: HIV-1 integrase inhibition; type: biochemical; conditions: data not shown
[19] = test system: severe acute respiratory syndrome (SARS) coronavious (CoV) protease; type: biochemical
[20] = Thermal and pH stability of antifungal activity; type: physicochemical; conditions: for thermostability: antifungal activity after thermal pretreatment
Procedure, shortened: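 Test peptide was pretreated at 0–100 °C for 10 min or at pH 0–3 and 10–14 for 30 min. Ions were also tested. Residual antifungal activity was then measured by the paper-disk assay on potato dextrose agar (2 μg peptide per disk, buffer control disk, 23 °C, 72 h), scoring inhibition crescents.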

tumor cells [21] = assay: Antiproliferative activity on tumor cells, line not specified; type: cell-based; conditions: in words
Procedure, shortened: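 MCF-7 breast cancer and HepG2 hepatoma cells were suspended in RPMI at 2 × 10^4 cells/ml, seeded and incubated for 24 h. Graded concentrations of test peptide in complete RPMI were added for 72 h. MTT (5 mg/ml stock in PBS) was added for 4 h, plates were centrifuged, formazan was dissolved in DMSO and absorbance read at 590 nm.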

mouse splenocytes [22] = assay: Mitogenic activity; type: cell-based; conditions: data not shown; Con A positive control
Helminthosporium maydis = assay: Antifungal activity, mycelial growth inhibition, Helminthosporium maydis; type: cell-based; conditions: read-out: IC50 of antifungal activity; potato dextrose agar, 23 °C, 72 h; 50% reduction in area of mycelial colony
Procedure, shortened: as §1

[23] = read-out: IC50 of antifungal activity, potato dextrose agar, 23 °C, 72 h, 50% reduction in area of mycelial colony

SECLKEYGGDVGFGFCAPRIYPSFCVQRC [Brassica napus trypsin inhibitor]
trypsin inhibitory activity (trypsin [1]): manifest trypsin inhibitory activity

ALSCGTVSGNLAACAGYV [B. campestris antifungal peptide]
antiproliferative activity toward tumor cells (tumor cells [2]): antiproliferative activity toward tumor cells
antifungal activity toward F. oxysporum (Fusarium oxysporum [3]): antifungal activity toward F. oxysporum
antifungal activity toward M. arachidicola [4]: antifungal activity toward F. oxysporum, M. arachidicola
IC50 [5]: 1.6 µM
antifungal activity (fungal species [6]): with antifungal activity
HIV-1 reverse transcriptase inhibitory activity ([7]; in words): HIV-1 reverse transcriptase inhibitory activity
IC50 ([7]; read-out: IC50, HIV-1 reverse transcriptase inhibitory activity): 4 µM
antifungal activity toward a Helminthosporium species [8]: antifungal activity toward F. oxysporum, M. arachidicola and a Helminthosporium species
HIV-1 integrase inhibitory activity (HIV-1 integrase [9]): Neither kale nor B. campestris antifungal peptide demonstrated HIV-1 integrase inhibitory
IC50 (hepatoma HepG2 cell line): 5.8 µM
mitogenic activity (mouse splenocytes [10]): devoid of mitogenic activity toward mouse splenocytes
SARS proteinase inhibitory activity [11]: Neither kale nor B. campestris antifungal peptide demonstrated HIV-1 integrase inhibitory and SARS proteinase inhibitory activities

PEGPFQGPKATKPGDLAXQTWGGWXGQTPKY [kale antifungal peptide]
HIV-1 reverse transcriptase inhibitory activity [12]: HIV-1 reverse transcriptase inhibitory activity; also recorded: potent antiproliferative and HIV-1 reverse transcriptase inhibitory activities
antifungal activity toward a Helminthosporium species [13]: antifungal activity toward F. oxysporum, M. arachidicola and a Helminthosporium species
antifungal potency compared with other antifungal proteins (fungal species [14]; compared with antifungal proteins of refs 31, 32, 40): more potent than that of the antifungal proteins
antifungal activity (fungal species [14]): broad spectrum of antifungal activity; also recorded: exhibit antifungal activity
antifungal activity (fungal species [14]; listed as antifungal peptide): stable and broad-spectrum antifungal activity
IC50 (Valsa mali): 0.15 µM
antifungal activity toward F. oxysporum (Fusarium oxysporum [15]; in words): antifungal activity toward F. oxysporum
IC50 (Fusarium oxysporum [15]; [23]): 4.3 µM
antifungal activity toward M. arachidicola ([16]; in words): antifungal activity toward F. oxysporum, M. arachidicola
IC50 [16, 23]: 2.4 µM
trypsin inhibitory activity toward BAEE (trypsin [17]; BAEE as substrate, tested up to 50 μM, detailed data not shown): lacked trypsin inhibitory activity
trypsin inhibitory activity toward casein (trypsin [17]; casein as substrate, tested up to 10 μM, detailed data not shown): lacked trypsin inhibitory activity
trypsin inhibitory activity (trypsin [17]; substrate not specified, in words): did not exhibit trypsin inhibitory activity
HIV-1 integrase inhibitory activity (HIV-1 integrase [18]): devoid of
SARS proteinase inhibitory activity [19]: devoid of
pH stability ([20]; antifungal activity after pH pretreatment, in words): remarkable thermostability and pH stability
thermostability ([20]; in words): remarkable thermostability
thermostability ([20]; in words, listed as antifungal peptide): pronounced thermostability
acid pH range after which antifungal activity was retained ([20]; pH, pretreatment 30 min, tested pH 0–3, paper disk assay, 2 μg peptide per disk): 2–3
antiproliferative activity (tumor cells [21]): demonstrated antiproliferative activity; also recorded: antiproliferative activity toward tumor cells; also recorded: potent antiproliferative
mitogenic activity (mouse splenocytes [22]): devoid of mitogenic activity
IC50 (Helminthosporium maydis): 2.1 µM
